The values that follow come from ChEMBL document CHEMBL4765386, “Discovery of tertiary amide derivatives incorporating benzothiazole moiety as anti-gastric cancer agents in vitro via inhibiting tubulin polymerization and activating the Hippo signaling pathway” (Eur J Med Chem, 2020).

Data set [1] concerns MGC-803. The experiment in a line: Induction of apoptosis in human MGC-803 cells assessed as upregulation of t-Bid at 20 to 60 nM incubated for 48 hrs by Western blot analysis. Format: functional, cell-based. The conditions noted are these: dose 20-60 nM. In a few lines: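 Western blot on MGC-803 and SGC-7901 cells given 20, 40 and 60 nM compound or DMSO for 48 h. Denatured lysates were run on SDS-PAGE and transferred to PVDF, then probed with primary and secondary antibodies to detect apoptosis-related proteins.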

The test system of data set [2] is MGC-803. Briefly: Induction of apoptosis in human MGC-803 cells assessed as early apoptotic cells at 40 nM incubated for 48 hrs by annexin V-FITC and PI staining based flow cytometry analysis (reference value: 2.9 %). Format: functional.
Data set [3] deals with SGC-7901. Briefly: Induction of apoptosis in human SGC-7901 cells assessed as early apoptotic cells at 40 nM incubated for 48 hrs by annexin V-FITC and PI staining based flow cytometry analysis (reference value: 1.4 %). Format: functional. (In general: Flow cytometry measures light scatter and fluorescence of single cells or particles in a stream.)
In data set [4] the test system is SGC-7901. Briefly: Cytotoxicity against human SGC-7901 cells harboring SiYAP assessed as increase in cell viability at 20 to 60 nM incubated for 48 hrs by MTT assay. It counts as cell-based. To be noted: sgc-7901, 48 h, 0.06 µM, dose 20-60 nM. (In general: Formazan colour is commonly taken as a measure of viable cells.)
Data set [5] has as its system SGC-7901. Briefly: Inhibition of colony formation in human SGC-7901 cells at 20 to 60 nM incubated for 7 days by crystal violet staining based assay. It counts as functional, cell-based. The conditions noted are these: dose 20-60 nM, time 7.0 day. Summed up:
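Cells maintained in RPMI-1640 with 10% FBS at 37 °C, 5% CO2; incubated with 20, 40 and 60 nM for 7 days before colony counting.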

Activity calls are given as the source filed them. The rule behind the calls is not given here.

For the compound `COc1ccc(CN(C(=O)CSc2nc3ccccc3s2)c2cc(OC)c(OC)c(OC)c2)cc1O`, the outcome in the data set on MGC-803 [1] and in the data set with SGC-7901 [5] was Active. Also, the Activity in the data set on MGC-803 [2] is listed as 10.2%; with SGC-7901 [3], 9.5%; in the data set with SGC-7901 [4], “Non-Toxic”.
